PubChem BioAssay
Calls of active or inactive are those of the source.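 The calls were made as follows, unless noted: active = inhibition at or above 50% relative to wild type and mutant plate controls; inactive = inhibition below 50%.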

Tests used:
[1] = inhibitors of TNFa-induced NFkB p65 translocation, primary screen, imaging, HUVEC, MLSMR starter and 10KST1 sets (AID 438;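 active = inhibition above 20% together with a positive visual image hit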;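 also: compound added about 3h40 before a 20 min TNFalpha stimulation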;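 as to inhibition: signal is the nuclear over cytoplasmic p65 intensity ratio per well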); conditions: HUVEC TNFa-induced p65 nuclear translocation; cell count: measured here: nuclei count (cytotoxicity indicator), at 2.08 µM; inhibition: at 2 µM, stronger effect = higher value, 0% TNFa-plus-vehicle, 100% no-TNFa wells
[2] = inhibitors of E-selectin induction by TNFa, primary screen, imaging, HUVEC, immunofluorescence, MLSMR starter and 10KST1 sets (AID 487;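 active = visually confirmed hit in the image check and inhibition above 20%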;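 as to inhibition: signal is fraction of cell area covered by stained E-selectin grains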;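 as to nuclei count: 100% = median nuclei count of all wells on the same plate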); conditions: HUVEC TNFalpha-induced E-selectin immunofluorescence imaging, at 2 µM; inhibition: stronger effect = higher value; nuclei count: measured here: cell number, toxicity
[3] = DUSP6 inhibitors restoring Erk phosphorylation by chemical complementation, primary imaging in DUSP6-transfected HeLa (AID 609;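 active = compounds giving at least 50% inhibition in the cell-based MKP-3 phosphatase rescue imaging test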;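 as to inhibition: phospho-Erk level distribution per well compared with pooled transfected vehicle control wells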); conditions: HeLa MKP-3 transfected, phospho-Erk imaging KS statistic, at 10 µM, cells stimulated with TPA for 15 min
[4] = molecular target: Dual specificity protein phosphatase 6 (Homo sapiens) (UniProt Q16828); test: as above; conditions: HeLa MKP-3 transfected, phospho-Erk imaging KS statistic; at 10 µM; stronger effect = higher value; cells stimulated with TPA for 15 min
Sequence of Dual specificity protein phosphatase 6 (Homo sapiens) (Q16828 whole entry, looked up): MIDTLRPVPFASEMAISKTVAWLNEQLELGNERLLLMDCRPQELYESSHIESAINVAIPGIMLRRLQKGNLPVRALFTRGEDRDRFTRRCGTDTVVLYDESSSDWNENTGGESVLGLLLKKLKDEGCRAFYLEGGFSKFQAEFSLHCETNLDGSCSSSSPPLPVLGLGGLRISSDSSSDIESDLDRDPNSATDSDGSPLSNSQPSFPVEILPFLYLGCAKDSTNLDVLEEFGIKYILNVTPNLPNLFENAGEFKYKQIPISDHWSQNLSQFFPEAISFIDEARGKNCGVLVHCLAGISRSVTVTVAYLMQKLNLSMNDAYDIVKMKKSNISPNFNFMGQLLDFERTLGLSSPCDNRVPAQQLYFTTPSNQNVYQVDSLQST

[5] = molecular target: Voltage-gated potassium channel subunit beta-2 (Rattus norvegicus) (UniProt P62483); test: KvBeta enzyme negative modulators, primary screen, biochemical, NADPH fluorescence (AID 622;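 active = fluorescence slope higher than the sample average by over 3 SD, cut at about -0.22 in these data, passing the limit was not always enough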;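 also: slope of raw intensity against log time taken from 70 to 1610 s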); conditions: recombinant KvBeta, 4-cyanobenzaldehyde reduction, at 10 µM, stronger effect = higher value
Sequence of Voltage-gated potassium channel subunit beta-2 (Rattus norvegicus) (P62483 whole entry, looked up): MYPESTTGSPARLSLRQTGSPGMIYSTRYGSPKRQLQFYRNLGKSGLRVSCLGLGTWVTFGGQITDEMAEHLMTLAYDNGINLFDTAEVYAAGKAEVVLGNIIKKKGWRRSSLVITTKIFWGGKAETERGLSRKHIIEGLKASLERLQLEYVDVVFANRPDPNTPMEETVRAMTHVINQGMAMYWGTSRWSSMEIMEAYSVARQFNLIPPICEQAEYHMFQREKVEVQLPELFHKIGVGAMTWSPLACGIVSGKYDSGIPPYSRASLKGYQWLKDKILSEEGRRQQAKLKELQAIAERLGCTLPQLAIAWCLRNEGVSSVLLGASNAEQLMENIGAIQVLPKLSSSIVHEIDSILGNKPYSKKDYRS

[6] = molecular target: Voltage-gated potassium channel subunit beta-2 (Rattus norvegicus) (UniProt P62483); test: KvBeta positive modulators, primary screen, biochemical, NADPH fluorescence (AID 623;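 active = NADPH fluorescence slope more negative than the mean of all samples by about 3 SD, 99.7% confidence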;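 also: fluorescence intensity change per second fitted from 20 to 320 s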); conditions: Recombinant KvBeta, NADPH fluorescence decrease slope, 10 min; at 10 µM; stronger effect = lower value
[7] = molecular target: Muscarinic acetylcholine receptor M4 (Homo sapiens) (UniProt P08173); test: compounds altering M4/GIRK thallium flux, either direction, primary screen, M4 allosteric agonist project, cell-based, HEK293 M4/GIRK, BTC-AM (AID 625;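 active = fluorescence slope after compound addition differing from the mean of all tested samples at 99.7% confidence, mostly higher but some lower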;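 also: thallium influx through GIRK channels coupled to M4 in HEK293 cells with BTC-AM dye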); conditions: at 10 µM, actives lie on both sides
Sequence of Muscarinic acetylcholine receptor M4 (Homo sapiens) (P08173 whole entry, looked up): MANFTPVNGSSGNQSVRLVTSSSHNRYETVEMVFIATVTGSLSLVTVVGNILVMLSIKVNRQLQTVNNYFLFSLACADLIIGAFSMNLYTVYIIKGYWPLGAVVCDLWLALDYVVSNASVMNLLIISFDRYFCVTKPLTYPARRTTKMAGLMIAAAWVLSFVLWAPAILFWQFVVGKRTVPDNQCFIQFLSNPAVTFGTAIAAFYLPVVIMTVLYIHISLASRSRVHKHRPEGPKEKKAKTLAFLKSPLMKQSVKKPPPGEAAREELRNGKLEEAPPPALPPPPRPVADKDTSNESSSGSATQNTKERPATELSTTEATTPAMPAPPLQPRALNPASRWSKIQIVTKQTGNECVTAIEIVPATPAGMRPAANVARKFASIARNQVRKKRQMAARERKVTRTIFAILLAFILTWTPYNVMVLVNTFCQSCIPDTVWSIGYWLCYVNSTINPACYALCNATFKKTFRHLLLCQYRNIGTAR
Method in brief: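 Material: HEK293 cells with M4 receptor and GIRK channels; Times: cells overnight at 37 °C, BTC-AM loading 1 h, reads 2 min total; Technique: kinetic BTC-AM fluorescence sampled at 1 Hz, 10 s pre-addition baseline; Read-out basis: slope over 15–24 s of trace normalized to starting intensity; Controls: carbachol positive, DMSO negative.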

[8] = inhibitors of larval lipid processing in zebrafish, primary screen, whole organism, PED6 fluorescence, gall bladder and intestine (AID 686;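 active = a full or partial loss of lipid-probe fluorescence in the fish gall bladder, intestine or both, judged by eye; inactive = no fluorescence loss, or compound toxic to the fish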;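 also: larvae 5 to 7 days old with five fish per well; signal comes from phospholipase A2 cleavage of quenched PED6 carried via bile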); conditions: Zebrafish larvae PED6 lipid processing, fluorescence scoring; screened at 20 µM (by protocol)
Method in brief: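 Incubation: overnight exposure of larvae to compound plus PED6 / Test system: live zebrafish larvae aged 5-7 days, whole organism / Amount: 5 larvae per well / Read-out basis: visual per-well fluorescence inhibition score / Signal: visual fluorescence microscopy scoring of gall bladder, gut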

[9] = inhibitors of Chlamydomonas gravitaxis, primary screen, whole organism, Chlamydomonas reinhardtii, WT vs cilia-less mutant, absorbance, 96-well (AID 463189); conditions: OD600 absorbance, 2 days, at 10 µM, stronger effect = higher value;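 also: 0% = wild type cc124 cells in DMSO and 100% = ciliumless bld1 mutant cells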
[10] = measured here: cell density z-score
[11] = measured here: nuclear c-Myc green intensity z-score
[12] = measured here: nuclear pErk red intensity z-score, stronger effect = higher value

| SMILES | cell count [1] | inhibition [1] | inhibition [2] | nuclei count [2] | z-score [3, 10] | z-score [3, 11] | z-score [3, 12] | inhibition [4] | fluorescence slope [5] | NADPH fluorescence slope [6] | fluorescence slope [7] | outcome [8] | inhibition [9] |
| --- | --- | --- | --- | --- | --- | --- | --- | --- | --- | --- | --- | --- | --- |
| CCOC(=O)c1[nH]c2ccccc2c1N=C(C)N(CC)CC | 643 | -7% (inactive) | -113% (inactive) | 160% | -1.18 | 2.66 | 0.345 | 11.9% (inactive) | -0.521 (inactive) | -3.5e-05 (inactive) | 0.00643 (inactive) | inactive | -5.79% (inactive) |
| CCOC(=O)c1[nH]c2ccc(F)cc2c1NC(=O)CCN1CCSCC1 | 617 | -1.1% (inactive) | -124% (inactive) | 130% | -0.422 | 0.0168 | 1.05 | 1.42% (inactive) | -0.455 (inactive) | -0.000125 (inactive) | 0.00431 (inactive) | inactive | -7.59% (inactive) |
| Cc1cc(SCCC(=O)O)nc2ccccc12 | 685 | -18.8% (inactive) | -36.7% (inactive) | 201% | -0.264 | 0.626 | 0.219 | 5.95% (inactive) | -0.488 (inactive) | -4.8e-05 (inactive) | 0.00621 (inactive) | inactive | -15.2% (inactive) |
| Cc1cc(C)n(S(=O)(=O)/C=C/c2ccccc2)n1 | 395 | -10.4% (inactive) | -329% (inactive) | 150% | 8.45e-06 | -0.53 | 0.596 | -10.6% (inactive) | -0.475 (inactive) | -0.000103 (inactive) | 0.00397 (inactive) | inactive | 25.5% (inactive) |
| CCOC(=O)c1c(N)sc(=S)c2c1CCC2 | 618 | -6.2% (inactive) | -92.1% (inactive) | 139% | 0.668 | -0.746 | -1.03 | -11.4% (inactive) | -0.467 (inactive) | -0.000294 (inactive) | 0.00293 (inactive) | inactive | 15% (inactive) |
| COC(=O)c1[nH]c2ccc(Cl)cc2c1NC(=O)C1CC1 | 489 | -0.3% (inactive) | -43.6% (inactive) | 120% | -0.422 | -0.0225 | -0.572 | -4.59% (inactive) | -0.451 (inactive) | -5.4e-05 (inactive) | 0.00568 (inactive) | inactive | -10.7% (inactive) |
| COc1ccc(/C(O)=C2/C(=O)C(=O)N(CCCN(C)C)C2c2ccc(C)o2)cc1Cl (centres undefined) | 709 | -8.3% (inactive) | -108% (inactive) | 146% | -0.0808 | -0.238 | -0.0387 | -6.48% (inactive) | -0.48 (inactive) | -4.6e-05 (inactive) | 0.0051 (inactive) | inactive | 18.3% (inactive) |
| CCCSc1nc(O)c(C2OC(=O)c3c2ccc(OC)c3OC)c(=O)n1C (centres undefined) | 560 | -1.3% (inactive) | 29.6% (inactive) | 143% | 0.566 | -0.178 | 0.157 | 7.93% (inactive) | -0.415 (inactive) | -3.7e-05 (inactive) | 0.00648 (inactive) | inactive | 12.4% (inactive) |
| N#CC1=C(N)OC2=C(C(=O)CCC2)[C@]12C(=O)N(CC(N)=O)c1ccccc12 | 485 | -9.7% (inactive) | -41.1% (inactive) | 130% | -0.751 | 0.747 | -0.43 | -7.28% (inactive) | -0.431 (inactive) | -3e-05 (inactive) | 0.00487 (inactive) | inactive | -0.197% (inactive) |
| COc1cccc(C(=O)N2CCN(Cc3ccccn3)CC2)c1OC | 503 | -5.7% (inactive) | -70.6% (inactive) | 158% | -2.51 | 0.355 | 0.989 | -12.3% (inactive) | -0.466 (inactive) | -5.6e-05 (inactive) | 0.00645 (inactive) | inactive | 1.71% (inactive) |
| Cc1ccc(S(=O)(=O)N(CC(O)CN2CCOCC2)c2cc(Cl)ccc2Cl)cc1 (centres undefined) | 597 | -2.7% (inactive) | -35% (inactive) | 112% | -0.865 | 1.14 | 0.263 | 7.42% (inactive) | -0.403 (inactive) | -2.9e-05 (inactive) | 0.00509 (inactive) | inactive | -2.19% (inactive) |
| Cc1c(C2CC(=O)N(c3ccccc3)C2=O)[nH]n(-c2ccccc2)c1=O (centres undefined) | 618 | 4.4% (inactive) | -97.6% (inactive) | 143% | -1.05 | 0.971 | 0.084 | -7.86% (inactive) | -0.488 (inactive) | -5.3e-05 (inactive) | 0.00493 (inactive) | inactive | 6.43% (inactive) |
| Cc1cccc(N2CC(=O)N(c3cccc(C)c3)CC2=O)c1 | 691 | -1.4% (inactive) | -33.5% (inactive) | 201% | -0.963 | 0.808 | -0.574 | 3.97% (inactive) | -0.477 (inactive) | -5.4e-05 (inactive) | 0.00702 (inactive) | inactive | -8.04% (inactive) |
